Screens as filed in PubChem.
Runt-SMMHC FRET = Runt domain-CBFb-SMMHC interaction inhibition | Q01196+Q13951 | Cerulean-Runt/Venus-CBFb-SMMHC FRET ratio 530/480, 1 h | inhibition, % at 20 µM | 220,000 tested, 0.74% active;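 active means mean inhibition across duplicate retests at 20 µM reaching about 50%, limit read from the data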;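 further: 0% = DMSO wells and 100% = wells with excess untagged CBFb-SMMHC; inhibitors lower the FRET ratio by blocking Runt binding to CBFb-SMMHC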
Runt-CBFb FRET = blocks binding of human RUNX1 Runt domain to CBFb | Q01196+Q13951 | Cerulean-Runt/Venus-CBFb FRET ratio 530/480, 1 h | inhibition, % at 20 µM | 220,000 tested, 0.46% active;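 active means inhibition over about 50% at 20 µM in the single-dose screen, limit read from the data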;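 further: 0% = DMSO wells and 100% = excess unlabeled CBFb competitor control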
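Assay system: Cerulean-Runt domain fusion protein, energy donor; Signal: fluorescence energy transfer, 422 nm excitation, 530/480 nm emission; Timing: 1 h compound exposure, room temperature; Control set: unlabeled CBFb; Medium: Tris buffer pH 7.5 with salts and BSA; Compound: single test concentration of 20 µM, 1% DMSO final; Probe or stimulus: Venus-CBFb 100 nM.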
Hck-Nef inh = blocks Nef-activated human Hck kinase; Recombinant Hck-YEEI plus Nef, Z-Lyte FRET kinase assay; inhibition, % at 20 µM; 220,000 tested, 0.68% active;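 active means Hck-Nef kinase inhibition above about 50%, limit read from the data; inactive means inhibition below that limit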;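 further: 0% = DMSO with Hck plus Nef and 100% = Hck alone without Nef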
Target sequence (P08631 whole entry, looked up): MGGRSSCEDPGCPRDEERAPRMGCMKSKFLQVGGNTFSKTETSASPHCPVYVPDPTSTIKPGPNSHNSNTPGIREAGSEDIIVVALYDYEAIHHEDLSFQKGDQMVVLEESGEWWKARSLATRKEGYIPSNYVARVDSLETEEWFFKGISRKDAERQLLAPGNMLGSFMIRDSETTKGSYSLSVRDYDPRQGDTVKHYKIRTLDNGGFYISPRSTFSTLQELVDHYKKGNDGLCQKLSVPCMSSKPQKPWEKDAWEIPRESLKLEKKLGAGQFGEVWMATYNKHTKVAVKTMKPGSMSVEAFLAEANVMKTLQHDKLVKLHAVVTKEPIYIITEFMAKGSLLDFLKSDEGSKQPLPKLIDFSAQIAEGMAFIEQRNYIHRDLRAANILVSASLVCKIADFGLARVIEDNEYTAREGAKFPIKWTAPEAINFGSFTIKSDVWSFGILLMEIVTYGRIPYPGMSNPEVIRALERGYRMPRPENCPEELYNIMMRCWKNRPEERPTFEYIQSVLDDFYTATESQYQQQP
RanGTP-Impb inh = inhibitors of RanGTP-importin-beta interaction, primary screen, biochemical, FRET, CFP-Ran, YFP-importin-beta, homogeneous; cell-free CFP-Ran/YFP-importin-beta FRET ratio; 300,000 tested, 1.1% active; inhibition, % (test concentration not listed);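 active means more than half of the replicate wells show a fall in the fluorescence ratio signal beyond about 16%, limit read from the data, passing the limit was not always enough; inconclusive means exactly half of the replicate wells pass the set limit; inactive means fewer than half of replicates pass the limit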;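 further: 0% = DMSO wells and 100% = Ran loaded with GDP instead of GTP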
* hit, by the source's call; ? = inconclusive; . = not tested or not shown. Rows were chosen to be rich in hits. Some 1.9% of all compounds tested hit in one or more screens of this group.

SMILES	Runt-SMMHC FRET	Runt-CBFb FRET	Hck-Nef inh	RanGTP-Impb inh
COc1ccc(C(=O)/C=C\c2ccc(NC(=O)c3cccs3)cc2)cc1	-25	-3	2	23*
Clc1ccsc1-c1csc(-c2cccnc2)n1	-4	-3	1	37*
CN(C)CCCn1c(N)c(S(=O)(=O)c2ccccc2)c2nc3ccccc3nc21	15	8	85*	1
CCNC(=O)n1cc(-n2cncn2)c(-c2ccc(Cl)cc2)n1	-1	-2	21	0
CCn1c(=N)c(C(=O)NCc2cccnc2)cc2c(=O)n3cccc(C)c3nc21	61*	18	.	.
O=C(O)C1Nc2c(O)cc(Cl)c([N+](=O)[O-])c2C2C=CCC12 (stereo unspecified)	40	19	70*	-9
Cc1ccc2[nH]c3c(c2c1)SC(C)(C)CC3=O	29	18	20	21*
Cc1ccc(Cn2nnc(C(=O)Nc3cc(C)ccc3C)c2N)cc1	3	-2	1	2
Cc1cc(C)c(C#N)c(SC(F)F)n1	-1	0	-2	98*
CCn1c(C)cc2c(c1=O)C(c1ccccc1Br)C(C#N)=C(N)O2 (stereo unspecified)	9	4	2	48*
CCN(CC(=O)NCc1ccc(F)cc1)CC(=O)Nc1ccc(S(=O)(=O)N2CCCC2)cc1	0	-5	26	17*
Cc1cc(NC(=O)C(C)Oc2ccc(Cl)cc2Cl)no1 (stereo unspecified)	.	.	.	38*
CCCc1nc2ccccc2c(C(=O)OCC(=O)NCc2ccc3c(c2)OCO3)c1CC	0	-3	-2	0
CCN(CC)CCN(C(=O)c1ccc2c(c1)CCCC2)c1nc2c(C)cccc2s1	.	.	.	-3
Cc1ccc(C)n1-c1cc(S(=O)(=O)N2CCOCC2)ccc1N1CCCC1	-2	-2	1	33*
O=c1c2ccccc2nc(/C=C/c2ccc(Br)cc2)n1CCO	.	.	.	3
C=CCNC(=S)NNC(=O)c1cccc(Br)c1	1	2	1	1
Cc1ccc(S(=O)(=O)/C(C#N)=C/c2c(N3CCC(C(N)=O)CC3)nc3ccccn3c2=O)cc1	-7	-2	-17	34*
Cc1ccc(C)c(OCCn2cc(/C=C(\C#N)C(=O)NCc3ccco3)c3ccccc32)c1	63*	19	3	4
CCN1CCc2c(sc(NC(=O)C3COc4ccccc4O3)c2C(N)=O)C1 (stereo unspecified)	.	.	.	153*
CCOC(=O)NCc1ccc2c(c1)cc(C)n2C	-20	-12	1	85*
O=C(O)c1cnc2ccccc2n1	-1	-1	0	-2
CCCCN(C)C(=O)Cn1cnc2sc(C)c(S(=O)(=O)N3CCN(c4ccccc4OC)CC3)c2c1=O	.	.	.	-1
COC(=O)C1=C(C)OC(N)=C(C#N)C1c1ccccc1F (stereo unspecified)	2	2	0	-15
CN(C)S(=O)(=O)c1cccc(NC(=O)c2cc3c(=O)n4ccccc4nc3s2)c1	28	-34	17	6
SMILES	Runt-SMMHC FRET	Runt-CBFb FRET	Hck-Nef inh	RanGTP-Impb inh
COc1ccccc1N(CC(=O)N/N=C/c1c(O)ccc2ccccc12)S(C)(=O)=O	53*	36	3	2
CC(C)c1ccc(NC(=O)CCNC(=O)N2CC(=O)Nc3ccccc32)cc1	.	.	.	0
CCC(C)[C@H](NC(=O)[C@@H]1CSC2c3ccccc3C(=O)N21)C(=O)N1CCCCC1 (stereo partly specified)	.	.	.	3
COc1cccc(NS(=O)(=O)c2ccc(C)c(C(=O)N3CCCCC3)c2)c1	.	.	.	-1
Cc1ccc(S(=O)(=O)c2cc3c(=O)n4cccc(C)c4nc3n(Cc3ccco3)c2=N)cc1C	65*	48	.	.
Cc1c(NC(=O)COc2ccc(C(C)C)cc2)c(=O)n(-c2ccccc2)n1C	.	.	.	2
CCc1c(C)sc(NC(=O)c2cccs2)c1C#N	-10	-2	5	1
CSc1nc(N(CCO)CCO)c2sc3nc(-c4ccco4)c4c(c3c2n1)CCC4	-20	-3	77*	-4
COc1cccc(Cn2c(N)c(C#N)c3nc4ccccc4nc32)c1OC	22	37	10	9
Cc1ccc2nc3c(cc(C(=O)NC4CCS(=O)(=O)C4)n3Cc3ccccc3)c(=O)n2c1 (stereo unspecified)	.	.	.	5
NC(=O)c1cc2cc(Cl)ccc2oc1=O	-7	-2	1	-2
CC(=O)c1cc2c(s1)-c1cc(F)ccc1OC2	88*	-54	-40	-39
CCOc1cccc(C2c3c(oc4ccccc4c3=O)C(=O)N2c2ccccn2)c1 (stereo unspecified)	-1	-2	2	-3
CN1CCc2c(sc3nc(NCCO)n(-c4cccc(Cl)c4)c(=O)c23)C1	.	.	.	92*
Cc1cc(=O)n2ccccc2c1C#N	13	8	15	0
CCC1CCCCN1S(=O)(=O)c1ccc2c(c1)CCN2C(C)=O (stereo unspecified)	.	.	.	1
Cc1csc(NC(=O)c2cc(C)nc3ccccc23)n1	8	0	11	4
S=C(c1ccc(N2CCCC2)c(Br)c1)N1CCCCC1	2	0	21	-2
Cc1cccc(NC(=O)CN2C(=O)CCS(=O)(=O)c3ccccc32)c1C	.	.	.	-1
COc1c([N+](=O)[O-])cc(C(=O)NNC(=O)c2ccc(C)cc2)cc1[N+](=O)[O-]	.	.	.	-2
O=C(O)C(=O)/C(=C\c1ccc(Cl)cc1)c1ccc2ccccc2n1	96*	39	15	-5
CC(C)c1cc(CNC(=O)C2CCC(=O)N(Cc3ccccc3F)C2)on1 (stereo unspecified)	.	.	.	1
Cc1ncc(CO)c(/C=N/NC(=O)c2ccc(O)cc2)c1O	63*	24	-1	44*
O=C(/C=C/Nc1nccs1)C(F)(F)Cl	71*	45	-1	-4
O=C(N/N=C/c1coc2ccccc2c1=O)c1cc(Br)ccc1O	.	.	.	0
CC(=O)c1ccc(Nc2c3c(c(C#N)c4nc5ccccc5n24)CCC3)cc1	68*	39	4	31*
Cc1ncc(CO)c(/C=N/NC(=O)c2ccccc2Br)c1O	64*	20	4	10
Fc1cccc(NC(=S)NCc2cccnc2)c1	-3	2	2	1
O=C(CSc1nc2c([nH]c3ccccc32)c(=O)n1-c1cccc(Cl)c1)N1CCOCC1	-1	.	53*	?
